We go through ten compounds from ChEMBL document CHEMBL1649334, “Trypanocidal activity of aziridinyl nitrobenzamide prodrugs” (Antimicrob Agents Chemother, 2010).

The test system of assay [1] is Vero. As to the kind of experiment: Cytotoxicity against african green monkey Vero cells after 6 days by Alamar blue assay. To be noted: Chlorocebus sabaeus, 144 h. The format is cell-based. An outline of the steps: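 Vero cells seeded at 1×10^4 ml⁻¹ in RPMI 1640 with 10% FCS containing graded compound (up to 250 μM). 6 days at 37°C, 5% CO2, then Alamar Blue for 8 h; fluorescence read and IC50 derived.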

For assay [2], the system named is Trypanosoma cruzi. As to the kind of experiment: Antitrypanosomal activity against Trypanosoma cruzi clone Cl-Brener infected in african green monkey Vero cells assessed as growth inhibition after 3 days by luciferase reporter gene assay. The format is functional, organism-based. The conditions noted are these: 72 h. An outline of the steps: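 Vero cells seeded at 1.5×10^4 ml⁻¹, allowed to adhere 6 h, then infected overnight with 10,000 luciferase-expressing Cl-Brener trypomastigotes per well. After two washes to remove free parasites, drug-containing medium was added for 3 days at 37°C, 5% CO2. Cells were lysed and luciferase light output read; IC50 calculated.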

Assay [3] relates to V79. The assay can be described thus: Cytotoxicity against chinese hamster V79 cells after 6 days by Alamar blue assay. The format is cell-based. To be noted: Cricetulus griseus, V79, 144 h. A general note: The colour change of resazurin is a common sign of viable cells or microbes.
Assay [4] has as its system Trypanosoma brucei. As to the kind of experiment: Activity of Trypanosoma brucei NTR expressed in Escherichia coli assessed as enzyme-mediated compound reduction by reverse phase HPLC. An outline of the steps: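 Recombinant His-tagged TbNTR purified from E. coli (Ni-NTA). Substrate 100 μM with 200 μM NADH, 3 mM glucose, 1 U glucose dehydrogenase in 50 mM NaH2PO4 pH 7.5 at 37°C; started with 50 μg enzyme. Aliquots at 20–600 s quenched in ice-cold methanol. Substrate loss followed by reversed-phase HPLC (4–56% acetonitrile, 254/340/450 nm), quantified against a nifurtimox standard.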

Assay [5] concerns Trypanosoma brucei. As to the kind of experiment: Antitrypanosomal activity against Trypanosoma brucei BSF overexpressing NTR gene assessed as growth inhibition after 3 days by Alamar blue assay. The format is functional, organism-based. The conditions noted are these: 72 h. Put shortly:
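Bloodstream-form 2T1 parasites overexpressing TbNTR, kept in hygromycin, seeded at 1×10^3 ml⁻¹ in modified Iscove's medium with graded compound. Tetracycline 1 μg ml⁻¹ added for induction where appropriate. 3 days at 37°C, 5% CO2, then Alamar Blue for 16 h; fluorescence at ex 530/em 585 nm. IC50 calculated; means of 4 experiments ± SD.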

Calls of active or inactive are those of the source. The rule behind the calls is not given here.

The term IC50 denotes the midpoint of a concentration-inhibition curve. Take `NC(=O)c1cc(N2CC2)c([N+](=O)[O-])cc1[N+](=O)[O-]` [TRETAZICAR]: the IC50 in assay [1] was more than 250 µM; in assay [2], 0.57 µM; in assay [3], 543 µM. The result in assay [4] was Active.

In the case of `O=C(NCCN1CCOCC1)c1cc(N2CC2)c([N+](=O)[O-])cc1[N+](=O)[O-]`, the IC50 in assay [1] was more than 250 µM; in assay [2], 1.59 µM; in assay [3], 624 µM; in assay [5], 0.89 µM. Moreover, the outcome in assay [4] was Active.

For the compound `CC1CS(=O)(=O)CCN1/N=C/c1ccc([N+](=O)[O-])o1` (centres undefined) [NIFURTIMOX], the values for the IC50 in assay [1], in assay [2] and in assay [3] were 64.1 µM, 0.24 µM and 35 µM, respectively.

Take `CS(=O)(=O)c1cc([N+](=O)[O-])c(N2CC2)cc1NCC(O)CO` (centres undefined): the IC50 in assay [2] and in assay [5] was more than 10 µM each time.

Consider `CS(=O)(=O)c1cc([N+](=O)[O-])c(N2CC2)cc1C(N)=O`, for which the IC50 in assay [2] and in assay [5] was more than 10 µM throughout.

Turning to `COC(=O)CCNC(=O)c1cc(N2CC2)c([N+](=O)[O-])cc1[N+](=O)[O-]`, the IC50 in assay [1] was more than 250 µM; in assay [2], 0.69 µM; in assay [3] it was 634 µM; in assay [5], 1.45 µM. In addition, the outcome in assay [4] was Active.

For the compound `NC(=O)c1ccc([N+](=O)[O-])c(N2CC2)c1`, the IC50 in assay [2] and in assay [5] was more than 10 µM in each case.

For `NC(=O)c1cc([N+](=O)[O-])cc([N+](=O)[O-])c1N1CC1`, the IC50 in assay [2] and in assay [5] was more than 10 µM each time.

Consider `O=[N+]([O-])c1cc(NCC(O)CO)c(N2CC2)c([N+](=O)[O-])c1` (centres undefined), for which the IC50 is more than 10 µM in assay [2] and more than 6.4 µM in assay [5].

On to `O=C(NCCN1CCOCC1)c1cc([N+](=O)[O-])cc([N+](=O)[O-])c1N1CC1`, for which the IC50 in assay [2] and in assay [5] was more than 10 µM throughout.
